This is an account of results in ChEMBL document CHEMBL1143047, “Aminoglycoside antibiotic derivatives: preparation and evaluation of toxicity on cochlea and vestibular tissues and antimicrobial activity” (Bioorg Med Chem, 2007).

The species named for series [1] is Cavia porcellus. The series is described as follows: Ototoxicity assessed as cochlear inner cells damage in Albino guinea pig with transtympanic application in right ear relative to left ear control. Further details: concentration or dose not given beside the values. Particulars: other. Format: toxicity, organism-based. The method in brief:
(§1)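 Albino guinea pigs (400–600 g) screened by Preyer reflex and otoscopy, with DPOAE/BEAP thresholds up to 5 dB in both ears under ketamine 65 mg/kg. Right ear got a transtympanic sample (0.08–0.10 mL, 0.22 mmol/mL, in water or DMSO); left ear got saline or DMSO; 06 animals. Cochlear hair cells and vestibule (semicircular channels, utriculus, sacculus) scored by SEM after glutaraldehyde/osmium fixation.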

The species named for series [2] is Cavia porcellus. The series is described as follows: Ototoxicity assessed as cochlear outer cells damage in Albino guinea pig with transtympanic application in right ear relative to left ear control. The series is classed as toxicity, organism-based. Further details: concentration or dose not given beside the values. To be noted: other. The method in brief: as §1

For series [3], the species on record is Cavia porcellus. Nature of the series: Ototoxicity assessed as vestibular damage in Albino guinea pig with transtympanic application in right ear relative to left ear control. More on the design: concentration or dose not given beside the values. Format: toxicity, organism-based. Particulars: in vivo, other. Summed up:
as §1

The next series relates to Micrococcus luteus. The series is described as follows: Antimicrobial activity against Micrococcus luteus ATCC 9341 at 15 mg/ml after 24 hrs by micro dilution method. Format: functional, organism-based. Summed up: (§2)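 Broth microdilution with about 5 × 10^4 CFU/mL per well. Compounds were dissolved in sterile water or in 10% DMSO/water and tested at 15 mg/mL in duplicate. Incubation was 24 h at 35 °C. Growth was scored qualitatively by medium turbidity (growth or no growth) against an inoculated-medium positive control and a medium-only negative control.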

The test system of a further series is Staphylococcus aureus. Nature of the series: Antimicrobial activity against Staphylococcus aureus ATCC 6538 at 15 mg/ml after 24 hrs by micro dilution method. The series is classed as functional, organism-based. The method in brief:
as §2

Series [4] has as its system Staphylococcus epidermidis. The series is described as follows: Antimicrobial activity against Staphylococcus epidermidis ATCC 12228 at 15 mg/ml after 24 hrs by micro dilution method. Format: functional, organism-based. The method in brief:
as §2

A further series relates to Escherichia coli. The series is described as follows: Antimicrobial activity against Escherichia coli ATCC 25922 at 15 mg/ml after 24 hrs by micro dilution method. Format: functional, organism-based. Summed up: as §2
The next series concerns Pseudomonas aeruginosa. The series is described as follows: Antimicrobial activity against Pseudomonas aeruginosa ATCC 27853 at 15 mg/ml after 24 hrs by micro dilution method. The series is classed as functional, organism-based. The method in brief: as §2

Active and inactive are the calls of the source.

As for `COC1OC[C@@H](O)[C@@H](O[C@H]2O[C@@H](CN)[C@@H](O)[C@H](O)[C@H]2N)[C@H]1O` (some centres undefined) [METHYL-NEOBIOSAMINIDE B], the Activity is 0% in the series listed under Cavia porcellus [1], 0% in the series filed under Cavia porcellus [2] and 100% in the series filed under Cavia porcellus [3]. Further, the outcome (with Micrococcus luteus; in the series with Staphylococcus aureus; in series [4]; in the series with Escherichia coli; in the series on Pseudomonas aeruginosa) was Active.

Turning to `O=C(NC[C@H]1O[C@H](O[C@@H]2[C@@H](O)[C@H](O)[C@@H](NC(=O)OCc3ccccc3)C[C@H]2NC(=O)OCc2ccccc2)[C@H](NC(=O)OCc2ccccc2)[C@@H](O)[C@@H]1O)OCc1ccccc1`, the Activity in the series filed under Cavia porcellus [1] was determined as 0%; in the series listed under Cavia porcellus [2], 100%; in the series filed under Cavia porcellus [3], 0%.

For the compound `NC[C@H]1O[C@H](O[C@H]2[C@H](O)[C@@H](O)[C@H](N)C[C@@H]2N)[C@H](N)[C@@H](O)[C@@H]1O` [NEAMINE], the Activity in the series listed under Cavia porcellus [1] was 0%; in the series listed under Cavia porcellus [2], 100%; in the series listed under Cavia porcellus [3], 100%. Further, the result (in the series on Micrococcus luteus; in the series with Staphylococcus aureus; in series [4]; with Escherichia coli; in the series with Pseudomonas aeruginosa) was Active.

Regarding `COC(=O)NC[C@H]1O[C@H](O[C@@H]2[C@@H](O)[C@H](O)[C@@H](NC(=O)OC)C[C@H]2NC(=O)OC)[C@H](NC(=O)OC)[C@@H](O)[C@@H]1O`, the Activity in the series listed under Cavia porcellus [1], in the series listed under Cavia porcellus [2] and in the series filed under Cavia porcellus [3] was 0% throughout.

As to `CC(=O)NC[C@H]1O[C@H](O[C@@H]2[C@@H](O)[C@H](O)[C@@H](NC(C)=O)C[C@H]2NC(C)=O)[C@H](NC(C)=O)[C@@H](O)[C@@H]1O`, the Activity in the series listed under Cavia porcellus [1], in the series filed under Cavia porcellus [2] and in the series listed under Cavia porcellus [3] was 0% throughout. The outcome (in the series with Micrococcus luteus; in the series on Staphylococcus aureus; in series [4]; with Escherichia coli) was Active. The outcome in the series with Pseudomonas aeruginosa was inactive.

As to `COc1ccc(/C=N\[C@H]2[C@@H](O[C@@H]3[C@@H](O)[C@H](O)[C@@H](/N=C/c4ccc(OC)cc4)C[C@H]3/N=C/c3ccc(OC)cc3)O[C@H](C/N=C/c3ccc(OC)cc3)[C@@H](O)[C@@H]2O)cc1`, the Activity in the series filed under Cavia porcellus [1] amounted to 100%; in the series listed under Cavia porcellus [2] it was 0%; in the series filed under Cavia porcellus [3], 0%.

`N[C@@H]1C[C@H](N)[C@@H](O)[C@H](O)[C@H]1O`: the Activity in the series listed under Cavia porcellus [1], in the series filed under Cavia porcellus [2] and in the series filed under Cavia porcellus [3] was 0% each time. The outcome in the series with Micrococcus luteus was Active. In addition, the outcome (with Staphylococcus aureus; in series [4]; in the series with Escherichia coli; in the series with Pseudomonas aeruginosa) was inactive.

In the case of `NC[C@@H]1O[C@H](O[C@H]2[C@@H](O)[C@H](O[C@@H]3[C@@H](O)[C@H](N)C[C@H](N)[C@H]3O[C@H]3O[C@H](CN)[C@@H](O)[C@H](O)[C@H]3N)O[C@@H]2CO)[C@H](N)[C@@H](O)[C@@H]1O` [FRAMYCETIN], the Activity in the series listed under Cavia porcellus [1] is 0%; in the series filed under Cavia porcellus [2] it was 100%; in the series listed under Cavia porcellus [3], 50%. The outcome (with Micrococcus luteus; with Staphylococcus aureus; in series [4]; in the series on Escherichia coli; in the series on Pseudomonas aeruginosa) was Active.
